Experimental data published in article PMC4502975 (Angewandte Chemie (International Ed. in English), 2014).
“Also recorded” adds a separate entry of the source.

What was measured:
human AC [1] = biological target: T1, human AC (Homo sapiens, UniProt Q13510); assay: Acid ceramidase; format: biochemical; conditions: for IC50 [nM] ±S.E.M on human AC: means of at least three determinations
T1 sequence (Q13510 22-395): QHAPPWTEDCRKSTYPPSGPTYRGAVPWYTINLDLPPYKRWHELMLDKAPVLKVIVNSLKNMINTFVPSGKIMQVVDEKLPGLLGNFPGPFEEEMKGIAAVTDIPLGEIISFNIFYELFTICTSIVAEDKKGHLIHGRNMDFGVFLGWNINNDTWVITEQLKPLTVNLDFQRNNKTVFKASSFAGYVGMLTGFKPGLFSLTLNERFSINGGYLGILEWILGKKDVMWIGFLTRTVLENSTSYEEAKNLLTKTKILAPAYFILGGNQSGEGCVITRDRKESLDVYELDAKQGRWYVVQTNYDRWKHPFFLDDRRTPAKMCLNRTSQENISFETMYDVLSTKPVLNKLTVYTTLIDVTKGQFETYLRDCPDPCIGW

human AC [2] = biological target: T1, human AC; assay: Kinetic analysis of the AC reaction; format: biochemical; conditions: mean of two independent experiments
Method in brief: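 Kinetic analysis of the fluorescence-based AC reaction run with vehicle (1% DMSO) or test compound at 20 or 50 nm, n=6 each. Vmax given in relative fluorescence units; KM derived for each condition. Values are the mean of two independent experiments.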

[3] = biological target: T2, purified recombinant human AC (Homo sapiens, UniProt Q13510); assay: LC-MS study of covalent adduct with AC; format: binding; conditions: 1:10 protein:compound, 1 h, 37 °C, pH 4.5
T2 sequence (Q13510 143-395 limits assumed): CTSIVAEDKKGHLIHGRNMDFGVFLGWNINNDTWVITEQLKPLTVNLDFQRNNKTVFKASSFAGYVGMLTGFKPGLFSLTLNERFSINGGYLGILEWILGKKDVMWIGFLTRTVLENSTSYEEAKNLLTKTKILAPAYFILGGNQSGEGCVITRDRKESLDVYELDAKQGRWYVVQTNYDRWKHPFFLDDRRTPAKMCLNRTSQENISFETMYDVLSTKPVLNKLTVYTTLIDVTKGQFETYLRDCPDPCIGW
T2 sequence (Q13510 22-142 limits assumed): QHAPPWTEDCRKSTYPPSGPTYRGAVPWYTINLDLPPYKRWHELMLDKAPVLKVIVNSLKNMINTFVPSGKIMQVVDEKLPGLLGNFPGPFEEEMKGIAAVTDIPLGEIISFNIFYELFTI

[4] = Buffer stability in AC assay buffer pH 4.5 by LC-MS; format: physicochemical
[5] = Chemical stability in [D6]DMSO; format: physicochemical
rat AC = conditions: read-out: IC50 for rat AC; cited from earlier work

For O=C(CCCCCc1ccccc1)n1c(=O)oc2ccccc21 [9 e], the “IC50 [nM] ±S.E.M on human AC” value (human AC [1]) was “Loss of activity; also recorded: no inhibition”.

For O=c1[nH]c2ccc(-c3ccc(F)cc3)cc2o1 [compound 19], the “inhibition of AC in vitro” value (human AC [1]; at 10 μM) was “did not inhibit”.

With O=C(NCCCCc1ccccc1)n1c(=O)oc2ccccc21 [9 a, 2-oxo-N-(4-phenylbutyl)-1,3-benzoxazole-3-carboxamide] the Vmax (human AC [2]; 9 a 20 nM) was 7808 RFU, the Vmax (human AC [2]; 9 a 50 nM) was 3889 RFU and the “covalent binding to AC (LC-MS, tryptic peptide CTSIVAEDK)” value [3] was “covalently binds to the catalytic cysteine, Cys-143”. The half-life at 10 µM [4] was 2.1 ± 0.05 h.

For O=C(OCCCCc1ccccc1)n1c(=O)oc2ccccc21 [9 d], the “IC50 [nM] ±S.E.M on human AC” value (human AC [1]) was “no inhibitory activity; also recorded: no inhibition”.

For CN(CCCCc1ccccc1)C(=O)n1c(=O)oc2ccccc21 [9 c], the “IC50 [nM] ±S.E.M on human AC” value (human AC [1]) was “no inhibitory activity; also recorded: no inhibition”.

With O=c1oc2ccccc2n1C(=S)NCCCCc1ccccc1 [9 b] the “chemical stability in [D6]DMSO” value [5] was “limited chemical stability” and the “IC50 [nM] ±S.E.M on human AC” value (human AC [1]) was “not stable”.

In the case of CCCCCCNC(=O)n1cc(F)c(=O)[nH]c1=O [carmofur, 5-fluoro-N-hexyl-2,4-dioxo-pyrimidine-1-carboxamide], the IC50 (rat AC) is listed as 0.029 µM.

For O=C(NCCCCc1ccccc1)n1c(=O)oc2cc(Br)ccc21 [16 a], the “potency relative to 9 a” value (human AC [1]; human AC) was “two-fold increase in potency” and the half-life at 10 µM [4] was 4.9 ± 0.5 h.
